Screening results as filed in PubChem.
Most compounds without a hit are left out; they make up all but 2.9% or so of the library.
core dimer inh: blocks dimerization of HCV core protein | TR-FRET GST/Flag-core106 dimerization, 1536-well | inhibition, % at 5 µM | 0.33% of 300,000 active | AID 1899;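 active means inhibition above the mean of all tested compounds plus 3 SD, set per screening campaign, cut at about 45% in these data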
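Test system: GST/Flag-tagged HCV core106 proteins; Medium: KF-containing HEPES buffer, pH 7.45, DTT, CHAPS, BSA; Times: compound-protein-antibody incubation 4 h at 22.5 °C; Detection: TR-FRET 671 and 617 nm emission; Benchmarks: wells lacking GST-core106 and wells with excess unlabelled core106.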
ABHD5 PLIN5 PPI: ABHD5-PLIN5 protein interaction inhibition | inhibition, % at 4 µM | 0.78% of 360,000 active | Q00G26+Q8WTS1 | Split G. princeps luciferase complementation, luminescence, 4 h;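 active means inhibition above the mean inhibition across every tested compound plus 3 SD, cut at about 22% in these data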
APOBEC3A inh: inhibitors of human APOBEC3A DNA deaminase; P31941; recombinant A3A, FAM/TAMRA ssDNA deamination fluorescence; 0.41% of 330,000 active; inhibition, % at 20 µM;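 active means at least 40% inhibition at 20 µM here, with at most 30% in a related deaminase screen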
HCV NS3 hel inh: blocks Hepatitis C virus NS3 helicase unwinding; AID 1800; NS3 helicase DNA unwinding, Cy5 molecular beacon fluorescence; inhibition, % at 10.9 µM; 0.56% of 290,000 active;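 active means inhibition above the mean of all tested compounds plus 3 SD, set per campaign, cut at about 35% in these data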
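Assay system – hepatitis C virus NS3 helicase domain fragment enzyme · Buffer or medium – MOPS pH 6.5, MgCl2, DTT, Tween20, BSA · Reagent – Cy5/quencher beacon DNA duplex and ATP to start · Compound – single 10.9 µM dose · Timing – 1 h at 25 °C · Technique – Cy5 beacon fluorescence read at start and 1 h · Measure – % inhibition of unwinding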
PRMT1 FP inh: inhibitors of human PRMT1; 1.3% of 370,000 active; recombinant PRMT1, activity-based probe fluorescence polarization; AID 652257; inhibition, % at 2.79 µM;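 active means inhibition above about 21% made by adding two undisclosed values, limit read from the data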
Target sequence (Q99873 whole entry, looked up): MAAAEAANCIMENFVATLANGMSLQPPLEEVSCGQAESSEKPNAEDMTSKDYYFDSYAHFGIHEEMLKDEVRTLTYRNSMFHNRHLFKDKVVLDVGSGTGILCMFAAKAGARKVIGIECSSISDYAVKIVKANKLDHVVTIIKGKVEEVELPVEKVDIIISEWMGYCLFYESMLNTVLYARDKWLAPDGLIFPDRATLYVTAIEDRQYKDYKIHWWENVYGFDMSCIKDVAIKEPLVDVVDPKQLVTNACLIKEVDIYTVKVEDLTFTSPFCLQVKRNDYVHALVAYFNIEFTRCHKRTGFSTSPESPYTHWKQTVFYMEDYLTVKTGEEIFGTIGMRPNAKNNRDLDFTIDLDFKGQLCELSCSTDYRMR
A3G deaminase: inhibitors of human APOBEC3G DNA deaminase; Q9HC16; recombinant A3G, ssDNA deamination FAM/TAMRA fluorescence; inhibition, % at 20 µM; 0.28% of 330,000 active; AID 493012;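 active means inhibition of at least 40% at 20 µM, with no more than 30% in the related APOBEC3A deaminase screen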
Target sequence (Q9HC16 whole entry, looked up): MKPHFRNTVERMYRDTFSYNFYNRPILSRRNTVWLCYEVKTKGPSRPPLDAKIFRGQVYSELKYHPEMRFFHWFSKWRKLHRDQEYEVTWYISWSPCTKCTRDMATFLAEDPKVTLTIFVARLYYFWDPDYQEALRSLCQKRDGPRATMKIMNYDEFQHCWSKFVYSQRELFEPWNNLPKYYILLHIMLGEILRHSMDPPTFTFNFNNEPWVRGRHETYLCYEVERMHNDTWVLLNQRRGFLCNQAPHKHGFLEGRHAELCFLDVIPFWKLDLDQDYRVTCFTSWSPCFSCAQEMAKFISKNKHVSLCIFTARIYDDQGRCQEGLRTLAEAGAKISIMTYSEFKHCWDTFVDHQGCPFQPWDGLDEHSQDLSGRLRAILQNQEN
Numbers stand for hits.

How did Cc1cnc(C(=O)N(c2ccccc2)C(c2ccccc2)c2nc3ccccc3[nH]2)cn1 (stereo not drawn) do in these assays?
ABHD5 PLIN5 PPI: inactive; PRMT1 FP inh: inactive

Results for CCOC(=O)c1ccc(N2C(=O)CC(Sc3ncccn3)C2=O)cc1 (stereo not drawn) ?
core dimer inh: inactive; ABHD5 PLIN5 PPI: inactive; APOBEC3A inh: inactive; HCV NS3 hel inh: inactive; PRMT1 FP inh: 21; A3G deaminase: inactive

Results for O=C(NC(=S)Nc1cc(C(F)(F)F)ccc1Cl)c1ccccc1 ?
core dimer inh: inactive; ABHD5 PLIN5 PPI: inactive; APOBEC3A inh: inactive; HCV NS3 hel inh: inactive; PRMT1 FP inh: inactive; A3G deaminase: inactive

Results for O=C(COC(=O)CCCN1C(=O)c2cccc3cccc(c23)C1=O)Nc1cccc(Br)c1 ?
core dimer inh: inactive; ABHD5 PLIN5 PPI: inactive; APOBEC3A inh: inactive; HCV NS3 hel inh: inactive; PRMT1 FP inh: inactive; A3G deaminase: inactive

What do the screens show for `CC(=O)c1ccc(OCc2cc(C(=O)N(C)C(C)c3nccs3)no2)cc1` (stereo not drawn)?
ABHD5 PLIN5 PPI: inactive; APOBEC3A inh: inactive; HCV NS3 hel inh: inactive; PRMT1 FP inh: inactive; A3G deaminase: inactive

Results for CC(C)(C)OC(=O)CN1C(=O)S/C(=C\c2ccc(-c3cccc(C(=O)O)c3)o2)C1=O ?
core dimer inh: inactive; APOBEC3A inh: 45.0; HCV NS3 hel inh: inactive; A3G deaminase: inactive

Results for CCOC(=O)N1CCN(C(=O)C[C@H]2C[C@@]3(C(=O)OC)C(=C[C@H](COCc4ccccc4)O[C@@H]3C)N(Cc3ccc4c(c3)OCO4)C2=O)CC1 ?
PRMT1 FP inh: inactive

How did Cc1cccc(N2CSC3=C(C#N)C(c4ccc(C)o4)CC(=O)N3C2)c1 (stereo not drawn) do in these assays?
core dimer inh: 84.5; APOBEC3A inh: inactive; HCV NS3 hel inh: inactive; A3G deaminase: inactive

How did CN(c1ccccc1)c1ccc(/C=C(\CCC(=O)O)c2nc3ccccc3s2)cc1[N+](=O)[O-] do in these assays?
core dimer inh: 60; ABHD5 PLIN5 PPI: inactive; APOBEC3A inh: inactive; HCV NS3 hel inh: inactive; PRMT1 FP inh: inactive; A3G deaminase: inactive

Results for CCn1cnc2c(NCc3cccnc3)nc(C#N)nc21 ?
PRMT1 FP inh: inactive

Results for Cc1cc(-c2onc3ccc(Cl)cc23)ccc1O ?
core dimer inh: inactive; ABHD5 PLIN5 PPI: inactive; APOBEC3A inh: inactive; HCV NS3 hel inh: inactive; PRMT1 FP inh: inactive; A3G deaminase: inactive

How did Cc1ccc(-c2ccc(OC(=O)c3ccc(=O)[nH]c3)c(C)c2)cc1 do in these assays?
core dimer inh: inactive; ABHD5 PLIN5 PPI: inactive; APOBEC3A inh: inactive; HCV NS3 hel inh: inactive; PRMT1 FP inh: inactive; A3G deaminase: inactive

How did Cc1ccc(OC(=O)COc2ccccc2C)c(-n2nc3ccccc3n2)c1 do in these assays?
core dimer inh: inactive; ABHD5 PLIN5 PPI: inactive; APOBEC3A inh: inactive; HCV NS3 hel inh: inactive; PRMT1 FP inh: 23.6; A3G deaminase: inactive

How did CC(=O)c1cccc(N(CC(=O)NC2CCCCC2)C(=O)Cn2nnc(-c3ccccc3)n2)c1 do in these assays?
core dimer inh: inactive; ABHD5 PLIN5 PPI: inactive; APOBEC3A inh: inactive; HCV NS3 hel inh: inactive; PRMT1 FP inh: inactive; A3G deaminase: inactive

What do the screens show for `COc1cc(SC)ccc1C(=O)Nc1ccon1`?
core dimer inh: inactive; ABHD5 PLIN5 PPI: inactive; APOBEC3A inh: inactive; HCV NS3 hel inh: inactive; PRMT1 FP inh: 23.6; A3G deaminase: inactive

Results for O=C(Nc1nnc([C@@H]2C[C@H](O)[C@@H](CO)O2)s1)c1ccccc1Cl ?
ABHD5 PLIN5 PPI: inactive; PRMT1 FP inh: inactive

Results for C[C@H](NC(=O)c1ccco1)C(=O)NNC(=O)COc1cccc(C(F)(F)F)c1 ?
ABHD5 PLIN5 PPI: inactive; APOBEC3A inh: inactive; PRMT1 FP inh: inactive; A3G deaminase: inactive

Results for COc1ccc(N2C(=O)CC(N(CCc3ccc(OC)c(OC)c3)C(=S)Nc3ccccc3)C2=O)cc1 (stereo not drawn) ?
core dimer inh: inactive; ABHD5 PLIN5 PPI: inactive; APOBEC3A inh: inactive; HCV NS3 hel inh: inactive; PRMT1 FP inh: inactive; A3G deaminase: inactive

What do the screens show for `COc1ccc(CNC(=O)COC(=O)CN2C(=O)C3CCCCC3C2=O)cc1` (stereo not drawn)?
ABHD5 PLIN5 PPI: inactive; PRMT1 FP inh: inactive

How did COc1ccc(CCn2c(C)cc(C(=O)COC(=O)c3ccc(NC(=O)CC#N)cc3)c2C)cc1 do in these assays?
core dimer inh: 49.6; ABHD5 PLIN5 PPI: inactive; APOBEC3A inh: inactive; HCV NS3 hel inh: inactive; A3G deaminase: inactive

What do the screens show for `COc1ccc(C2/C(=C(/O)c3ccc(C)cc3)C(=O)C(=O)N2c2ccccn2)cc1` (stereo not drawn)?
core dimer inh: inactive; ABHD5 PLIN5 PPI: inactive; APOBEC3A inh: inactive; HCV NS3 hel inh: inactive; PRMT1 FP inh: inactive; A3G deaminase: inactive

How did COc1ccc(NS(=O)(=O)c2ccc(Br)cc2)cn1 do in these assays?
core dimer inh: inactive; ABHD5 PLIN5 PPI: inactive; APOBEC3A inh: inactive; HCV NS3 hel inh: inactive; PRMT1 FP inh: inactive; A3G deaminase: inactive

Results for Cc1ccc(CN2C(=O)C3CCCN3c3ccc(S(=O)(=O)N4CCOCC4)cc32)cc1 (stereo not drawn) ?
core dimer inh: 48; APOBEC3A inh: inactive; HCV NS3 hel inh: inactive; A3G deaminase: inactive

Results for N#CC1=C(N)OC2=C(CC/C2=C\c2ccc(F)cc2)C1c1ccc(F)cc1 (stereo not drawn) ?
core dimer inh: 52; APOBEC3A inh: inactive; HCV NS3 hel inh: inactive; A3G deaminase: inactive

How did O=C(O)c1cccc(-n2cccc2/C=C2/NC(=O)N(c3ccc(Cl)cc3)C2=O)c1 do in these assays?
ABHD5 PLIN5 PPI: inactive; HCV NS3 hel inh: inactive; PRMT1 FP inh: 32.1

Results for Cc1ccc(C(=O)O)cc1N1C(=O)c2cccc3c([N+](=O)[O-])ccc(c23)C1=O ?
core dimer inh: inactive; ABHD5 PLIN5 PPI: inactive; APOBEC3A inh: inactive; HCV NS3 hel inh: inactive; PRMT1 FP inh: 22; A3G deaminase: inactive

Results for CCOC(=O)c1c(S(=O)(=O)NCCc2ccccc2)c(C)n(C)c1C ?
core dimer inh: inactive; ABHD5 PLIN5 PPI: inactive; APOBEC3A inh: inactive; HCV NS3 hel inh: inactive; PRMT1 FP inh: inactive; A3G deaminase: inactive

What do the screens show for `Cc1ccc(OCc2nnc(SCC(=O)O)n2N)cc1`?
core dimer inh: inactive; ABHD5 PLIN5 PPI: inactive; APOBEC3A inh: inactive; HCV NS3 hel inh: inactive; PRMT1 FP inh: inactive; A3G deaminase: inactive

What do the screens show for `Cc1ccc2c(c1)/C(=C/c1ccccc1)C(=O)N2`?
core dimer inh: inactive; ABHD5 PLIN5 PPI: 23; APOBEC3A inh: inactive; HCV NS3 hel inh: inactive; PRMT1 FP inh: inactive; A3G deaminase: inactive

What do the screens show for `COc1cccc(CC2(CO)CCCN(Cc3ccc(OC)c(C)c3OC)C2)c1` (stereo not drawn)?
core dimer inh: inactive; ABHD5 PLIN5 PPI: inactive; APOBEC3A inh: inactive; HCV NS3 hel inh: inactive; PRMT1 FP inh: inactive; A3G deaminase: inactive

What do the screens show for `CCc1ccc(NC(=O)c2ccc3c(c2)C(=O)N(Cc2ccco2)C3=O)cc1`?
core dimer inh: 56; ABHD5 PLIN5 PPI: inactive; APOBEC3A inh: inactive; HCV NS3 hel inh: inactive; PRMT1 FP inh: inactive; A3G deaminase: inactive

Results for CC[n+]1c(/C=C/Nc2ccccc2)sc2ccccc21 ?
core dimer inh: inactive; ABHD5 PLIN5 PPI: inactive; APOBEC3A inh: inactive; HCV NS3 hel inh: inactive; PRMT1 FP inh: inactive; A3G deaminase: inactive

Results for Cc1ccc(C2C(C#N)=C(N)SC(N)=C2C#N)o1 ?
core dimer inh: 46; APOBEC3A inh: inactive; HCV NS3 hel inh: inactive; A3G deaminase: inactive
